For series [1], the system named is Mus musculus. In words: Antidepressant activity in mouse assessed as reduction of immobility time at 10 mg/kg, po after 60 mins by tail suspension test relative to control. Type of series: functional. The arrangement: scale not given: the % may be the effect or the level left. The essentials:
(§1)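 Mouse tail suspension test, male mice (10–12 per group, blind). Single oral dose in 5% transcutol in saline, 60 min pretreatment. Immobility recorded automatically for 5 min. Compared with vehicle group. Desipramine 100 mg/kg PO used as reference. One-way ANOVA with Dunnett's post test, p < 0.05.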

Series [2] concerns Plasma. The experiment in a line: Plasma concentration in mouse at 3 mg/kg, po. Type of series: ADME, organism-based. The following applies: in vivo. The arrangement: dose 3 mg/kg, route oral. The procedure, abridged:
(§2)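 Male mice dosed orally at 3, 10 or 30 mg/kg in 5% transcutol/saline, 60 min before the tail suspension test. Terminal whole brain (ng/g) and plasma (ng/mL) samples taken from the test animals. Brain/plasma ratio derived from these levels.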

Series [3] has as its system Mus musculus. In words: Antidepressant activity in mouse assessed as reduction of immobility time at 30 mg/kg, po after 60 mins by tail suspension test relative to control. Format: functional. The arrangement: scale not given: the % may be the effect or the level left. The procedure, abridged:
as §1

The subject of series [4] is Plasma. The experiment in a line: Plasma concentration in mouse at 10 mg/kg, po. Type of series: ADME, organism-based. The arrangement: dose 10 mg/kg, route oral. The following applies: in vivo. The procedure, abridged:
as §2

The test system of series [5] is Mus musculus. In words: Antidepressant activity in mouse assessed as reduction of immobility time at 100 mg/kg, po after 60 mins by tail suspension test relative to control. Format: functional. The arrangement: scale not given: the % may be the effect or the level left. The essentials: as §1
For series [6], the system named is Brain. In words: Drug level in mouse brain at 30 mg/kg, po. Particulars: in vivo. Format: ADME, organism-based. The arrangement: dose 30 mg/kg, route oral. The procedure, abridged: as §2
A short description of series [7]: Plasma protein binding in mouse. Format: ADME, cell-free. Particulars: read-out: PPB (converted). The procedure, abridged: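 Protein binding measured with mouse plasma protein.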
Series [8] can be described thus: Ratio of drug level in brain to plasma in mouse at 30 mg/kg, po. Particulars: brain and plasma, read-out: BPR. Type of series: ADME, organism-based. The arrangement: dose 30 mg/kg, route oral. The essentials:
as §2

Series [9] concerns Brain. The experiment in a line: Drug level in mouse brain at 3 mg/kg, po. Format: ADME, organism-based. The arrangement: dose 3 mg/kg, route oral. Particulars: in vivo. The procedure, abridged:
as §2

In series [10] the test system is Brain. In words: Drug level in mouse brain at 10 mg/kg, po. Format: ADME, organism-based. The arrangement: dose 10 mg/kg, route oral. Particulars: in vivo. The procedure, abridged:
as §2

In series [11] the test system is Mus musculus. The experiment in a line: Toxicity in mouse assessed as increase of spontaneous locomotor activity at 10 to 30 mg/kg, po measured for 5 mins. Format: organism-based. The arrangement: dose 10-30 mg/kg, route oral. The following applies: in vivo.
Series [12] deals with Plasma. In words: Plasma concentration in mouse at 30 mg/kg, po. Type of series: ADME, organism-based. The arrangement: dose 30 mg/kg, route oral. Particulars: in vivo. The procedure, abridged: as §2
Series [13] has as its target Cytochrome P450 2C19 (Homo sapiens, UniProt P33261). The experiment in a line: Inhibition of CYP2C19 in human liver microsomes by LC-MS/MS analysis. Format: ADME, Microsome. The procedure, abridged: (§3)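 Human liver microsomes incubated with isoform-specific substrates and compound, typically 0.1–25 μM. Metabolite formation read by LC-MS/MS, […]. IC50 calculated from the decrease in metabolite formation relative to vehicle control.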

The test system of series [14] is Plasma. In words: Plasma concentration in mouse assessed as (3aS,6aR)-3a-(3,4-dichlorophenyl)octahydrocyclopenta[c]pyrrole level at 30 mg/kg, po. Format: ADME, organism-based. The arrangement: dose 30 mg/kg, route oral. Particulars: in vivo. The essentials:
as §2

The target of series [15] is Sodium-dependent serotonin transporter (Homo sapiens, UniProt P31645). The experiment in a line: Inhibition of serotonin reuptake at SERT expressed in HEK293 cells. Type of series: cell-based.
Series [16] is described as follows: Ratio of drug level in brain to plasma in po dosed mouse. Type of series: ADME, organism-based. Particulars: brain and plasma, read-out: BPR. The procedure, abridged: as §2
Series [17] addresses Sodium-dependent dopamine transporter (Homo sapiens, UniProt Q01959). The experiment in a line: Inhibition of dopamine reuptake at DAT expressed in CHO-K1 cells. Format: cell-based.
Series [18] relates to Brain. The experiment in a line: Drug level in mouse brain assessed as (3aS,6aR)-3a-(3,4-dichlorophenyl)octahydrocyclopenta[c]pyrrole level at 30 mg/kg, po. Type of series: ADME, organism-based. The arrangement: dose 30 mg/kg, route oral. The following applies: in vivo. The procedure, abridged: as §2
The target of series [19] is Cytochrome P450 2C9 (Homo sapiens, UniProt P11712). The experiment in a line: Inhibition of CYP2C9 in human liver microsomes by LC-MS/MS analysis. Format: ADME, Microsome. The procedure, abridged: as §3
Background: Microsomes from liver hold many membrane-bound enzymes, among them those of drug oxidation.

The target in series [20] is Sodium-dependent noradrenaline transporter (Homo sapiens, UniProt P23975). In words: Inhibition of norepinephrine reuptake at NET expressed in MDCK cells. Type of series: cell-based.
Series [21] relates to Brain. The experiment in a line: Drug level in mouse brain assessed as (3aS,6aR)-3a-(3,4-dichlorophenyl)octahydrocyclopenta[c]pyrrole level at 3 mg/kg, po. Type of series: ADME, organism-based. The arrangement: dose 3 mg/kg, route oral. The following applies: in vivo. The essentials: as §2
The test system of series [22] is Plasma. In words: Plasma concentration in mouse assessed as (3aS,6aR)-3a-(3,4-dichlorophenyl)octahydrocyclopenta[c]pyrrole level at 10 mg/kg, po. Format: ADME, organism-based. The arrangement: dose 10 mg/kg, route oral. Particulars: in vivo. The procedure, abridged: as §2
Series [23] has as its system Brain. The experiment in a line: Drug level in mouse brain assessed as (3aS,6aR)-3a-(3,4-dichlorophenyl)octahydrocyclopenta[c]pyrrole level at 10 mg/kg, po. Particulars: in vivo. The arrangement: dose 10 mg/kg, route oral. Type of series: ADME, organism-based. The essentials:
as §2

Series [24] relates to Mus musculus. In words: Antidepressant activity in po dosed mouse assessed as reduction of immobility time after 60 mins by tail suspension test. Type of series: functional, organism-based. The procedure, abridged:
as §1

The target of series [25] is T1, CYP1A (Homo sapiens, UniProt P04798+P05177).
T1 sequence (P04798 whole entry): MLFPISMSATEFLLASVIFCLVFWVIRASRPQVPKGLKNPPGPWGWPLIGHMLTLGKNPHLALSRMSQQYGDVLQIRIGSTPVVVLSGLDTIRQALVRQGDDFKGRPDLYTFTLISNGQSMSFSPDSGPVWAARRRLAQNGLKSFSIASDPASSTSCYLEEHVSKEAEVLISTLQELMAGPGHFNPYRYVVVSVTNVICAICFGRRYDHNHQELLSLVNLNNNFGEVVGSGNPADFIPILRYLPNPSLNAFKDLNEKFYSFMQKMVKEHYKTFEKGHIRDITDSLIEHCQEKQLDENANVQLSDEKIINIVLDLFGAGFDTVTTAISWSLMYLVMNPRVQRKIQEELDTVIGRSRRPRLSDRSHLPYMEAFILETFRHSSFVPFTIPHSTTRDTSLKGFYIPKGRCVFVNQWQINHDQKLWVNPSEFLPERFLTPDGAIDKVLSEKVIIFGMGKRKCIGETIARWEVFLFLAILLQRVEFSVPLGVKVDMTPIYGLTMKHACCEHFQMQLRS
T1 sequence (P05177 whole entry): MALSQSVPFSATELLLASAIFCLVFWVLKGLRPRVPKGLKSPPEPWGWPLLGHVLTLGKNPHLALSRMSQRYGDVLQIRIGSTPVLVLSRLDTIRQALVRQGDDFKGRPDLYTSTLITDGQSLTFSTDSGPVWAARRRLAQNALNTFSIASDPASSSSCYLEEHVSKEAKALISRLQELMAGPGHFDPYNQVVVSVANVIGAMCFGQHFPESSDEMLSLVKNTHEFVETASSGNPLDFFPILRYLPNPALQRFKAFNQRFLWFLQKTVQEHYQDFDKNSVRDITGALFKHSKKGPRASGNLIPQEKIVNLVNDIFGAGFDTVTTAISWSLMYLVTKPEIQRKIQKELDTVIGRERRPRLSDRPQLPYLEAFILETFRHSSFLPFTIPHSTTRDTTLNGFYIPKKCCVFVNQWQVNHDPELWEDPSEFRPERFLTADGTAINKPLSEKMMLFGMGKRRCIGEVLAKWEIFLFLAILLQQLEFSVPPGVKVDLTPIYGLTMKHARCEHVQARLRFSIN
In words: Inhibition of CYP1A in human liver microsomes by LC-MS/MS analysis. Format: ADME, Microsome. The essentials:
as §3

Series [26] is described as follows: Half life in mouse liver microsomes at 3 uM by LC-MS/MS analysis. Format: ADME, Microsome. The procedure, abridged:
(§4)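 Human or mouse liver microsomes (0.5 mg/mL) incubated with 3 μM compound at 37 °C. Reaction started with NADPH and stopped with methanol containing internal standard. Loss of compound followed over 45 min by LC-MS/MS. Peak area ratio to internal standard plotted against time and the slope of the line taken.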

In series [27] the test system is Plasma. The experiment in a line: Plasma concentration in mouse assessed as (3aS,6aR)-3a-(3,4-dichlorophenyl)octahydrocyclopenta[c]pyrrole level at 3 mg/kg, po. The following applies: in vivo. Type of series: ADME, organism-based. The arrangement: dose 3 mg/kg, route oral. The essentials:
as §2

Series [28] deals with Cytochrome P450 3A4 (Homo sapiens, UniProt P08684). In words: Inhibition of CYP3A4 in human liver microsomes by LC-MS/MS analysis. Type of series: ADME, Microsome. The essentials:
as §3

Series [29] can be described thus: Half life in human liver microsomes at 3 uM by LC-MS/MS analysis. Type of series: ADME, Microsome. The essentials:
as §4

The target of series [30] is Cytochrome P450 2D6 (Homo sapiens, UniProt P10635). In words: Inhibition of CYP2D6 in human liver microsomes by LC-MS/MS analysis. Type of series: ADME, Microsome. The essentials: as §3

Experimental findings from ChEMBL document CHEMBL1811752, “Synthesis and pharmacological characterization of bicyclic triple reuptake inhibitor 3-aryl octahydrocyclopenta[c]pyrrole analogues” (J Med Chem, 2011) are described below.

A word on the IC50: it is the concentration at which inhibition is half-maximal. As a reminder, the half-life is how long it takes for the measured level to halve.

Sequence of Sodium-dependent serotonin transporter (P31645 whole entry): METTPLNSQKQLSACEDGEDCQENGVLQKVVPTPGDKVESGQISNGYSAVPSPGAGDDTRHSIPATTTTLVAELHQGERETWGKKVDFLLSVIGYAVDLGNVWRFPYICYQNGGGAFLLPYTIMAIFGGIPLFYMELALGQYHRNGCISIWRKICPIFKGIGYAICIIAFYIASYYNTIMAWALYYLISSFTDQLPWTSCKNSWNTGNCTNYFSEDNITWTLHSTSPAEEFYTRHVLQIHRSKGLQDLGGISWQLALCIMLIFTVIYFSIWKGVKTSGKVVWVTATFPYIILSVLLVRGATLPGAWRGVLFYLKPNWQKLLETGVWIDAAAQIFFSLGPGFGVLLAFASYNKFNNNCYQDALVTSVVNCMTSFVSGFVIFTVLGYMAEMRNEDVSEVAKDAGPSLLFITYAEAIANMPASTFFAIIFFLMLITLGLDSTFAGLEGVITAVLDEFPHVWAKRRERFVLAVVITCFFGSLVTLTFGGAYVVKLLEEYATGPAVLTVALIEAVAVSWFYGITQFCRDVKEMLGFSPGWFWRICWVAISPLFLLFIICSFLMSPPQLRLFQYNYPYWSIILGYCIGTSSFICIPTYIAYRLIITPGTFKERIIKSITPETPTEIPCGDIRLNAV
Sequence of Cytochrome P450 2D6 (P10635 whole entry): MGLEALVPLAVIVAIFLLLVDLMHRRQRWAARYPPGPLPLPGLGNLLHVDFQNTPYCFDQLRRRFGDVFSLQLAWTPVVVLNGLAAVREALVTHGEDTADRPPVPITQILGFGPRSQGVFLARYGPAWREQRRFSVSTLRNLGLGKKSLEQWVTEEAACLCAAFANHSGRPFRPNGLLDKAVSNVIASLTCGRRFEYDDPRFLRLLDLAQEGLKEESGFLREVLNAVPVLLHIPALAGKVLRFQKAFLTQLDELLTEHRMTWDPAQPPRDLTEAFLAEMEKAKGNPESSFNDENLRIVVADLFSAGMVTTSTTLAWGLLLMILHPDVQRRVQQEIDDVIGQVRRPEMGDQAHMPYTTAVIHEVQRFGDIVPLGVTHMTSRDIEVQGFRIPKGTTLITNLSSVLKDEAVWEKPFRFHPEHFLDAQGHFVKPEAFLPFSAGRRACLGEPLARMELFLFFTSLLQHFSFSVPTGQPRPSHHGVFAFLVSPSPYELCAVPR
Sequence of Cytochrome P450 3A4 (P08684 whole entry): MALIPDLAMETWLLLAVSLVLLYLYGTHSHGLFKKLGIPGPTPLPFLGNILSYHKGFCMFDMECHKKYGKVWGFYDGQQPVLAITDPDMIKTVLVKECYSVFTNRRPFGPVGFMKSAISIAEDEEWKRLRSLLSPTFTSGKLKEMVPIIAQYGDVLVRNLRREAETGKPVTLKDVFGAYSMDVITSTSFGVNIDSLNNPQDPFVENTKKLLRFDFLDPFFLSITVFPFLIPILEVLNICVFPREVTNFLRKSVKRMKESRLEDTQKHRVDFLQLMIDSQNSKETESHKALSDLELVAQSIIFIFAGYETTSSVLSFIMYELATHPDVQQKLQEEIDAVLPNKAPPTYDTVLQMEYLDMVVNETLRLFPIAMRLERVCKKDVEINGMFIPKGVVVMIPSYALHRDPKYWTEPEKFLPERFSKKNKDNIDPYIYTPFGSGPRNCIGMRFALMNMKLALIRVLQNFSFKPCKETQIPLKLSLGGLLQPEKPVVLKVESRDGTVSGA
Sequence of Cytochrome P450 2C19 (P33261 whole entry, canonical isoform): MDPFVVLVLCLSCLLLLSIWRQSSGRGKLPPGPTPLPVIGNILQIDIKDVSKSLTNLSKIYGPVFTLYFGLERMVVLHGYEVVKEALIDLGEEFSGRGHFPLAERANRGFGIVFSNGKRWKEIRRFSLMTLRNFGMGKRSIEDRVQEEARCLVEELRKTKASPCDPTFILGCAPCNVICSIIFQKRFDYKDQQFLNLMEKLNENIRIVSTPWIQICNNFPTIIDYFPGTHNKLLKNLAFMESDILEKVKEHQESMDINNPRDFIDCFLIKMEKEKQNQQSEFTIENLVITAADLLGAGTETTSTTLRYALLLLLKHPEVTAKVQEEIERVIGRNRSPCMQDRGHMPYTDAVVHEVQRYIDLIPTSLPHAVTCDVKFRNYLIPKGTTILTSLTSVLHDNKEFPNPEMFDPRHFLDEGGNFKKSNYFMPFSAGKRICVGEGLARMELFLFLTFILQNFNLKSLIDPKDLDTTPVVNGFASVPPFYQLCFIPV
Sequence of Cytochrome P450 2C9 (P11712 whole entry): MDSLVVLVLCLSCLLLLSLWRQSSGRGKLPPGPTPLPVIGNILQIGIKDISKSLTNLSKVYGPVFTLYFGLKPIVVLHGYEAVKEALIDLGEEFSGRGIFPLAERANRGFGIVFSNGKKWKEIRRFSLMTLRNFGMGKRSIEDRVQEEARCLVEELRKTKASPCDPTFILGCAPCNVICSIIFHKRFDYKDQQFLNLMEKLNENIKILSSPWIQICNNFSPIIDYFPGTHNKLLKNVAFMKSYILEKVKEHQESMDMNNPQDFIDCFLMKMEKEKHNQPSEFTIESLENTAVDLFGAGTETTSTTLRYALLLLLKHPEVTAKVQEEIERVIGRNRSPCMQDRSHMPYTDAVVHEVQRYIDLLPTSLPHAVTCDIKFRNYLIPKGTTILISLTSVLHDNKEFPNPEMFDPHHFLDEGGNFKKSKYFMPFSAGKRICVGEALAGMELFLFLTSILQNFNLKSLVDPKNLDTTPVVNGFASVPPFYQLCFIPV
Sequence of Sodium-dependent noradrenaline transporter (P23975 whole entry): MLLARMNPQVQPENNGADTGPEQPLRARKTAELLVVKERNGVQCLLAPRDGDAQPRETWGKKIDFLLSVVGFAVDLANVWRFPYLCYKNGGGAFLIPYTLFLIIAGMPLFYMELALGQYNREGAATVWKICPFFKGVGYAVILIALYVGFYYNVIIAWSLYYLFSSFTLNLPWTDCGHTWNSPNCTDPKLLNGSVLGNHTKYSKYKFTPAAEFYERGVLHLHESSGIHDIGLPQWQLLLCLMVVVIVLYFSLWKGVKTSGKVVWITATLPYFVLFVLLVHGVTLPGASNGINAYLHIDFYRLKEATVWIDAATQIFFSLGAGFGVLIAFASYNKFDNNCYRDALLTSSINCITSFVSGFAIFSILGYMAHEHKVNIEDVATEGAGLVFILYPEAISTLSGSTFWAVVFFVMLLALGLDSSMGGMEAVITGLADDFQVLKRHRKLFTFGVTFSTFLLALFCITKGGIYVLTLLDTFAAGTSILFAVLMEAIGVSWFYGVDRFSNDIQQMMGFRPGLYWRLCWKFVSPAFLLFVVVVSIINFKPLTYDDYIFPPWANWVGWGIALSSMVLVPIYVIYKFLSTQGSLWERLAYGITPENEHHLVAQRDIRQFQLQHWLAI
Sequence of Sodium-dependent dopamine transporter (Q01959 whole entry): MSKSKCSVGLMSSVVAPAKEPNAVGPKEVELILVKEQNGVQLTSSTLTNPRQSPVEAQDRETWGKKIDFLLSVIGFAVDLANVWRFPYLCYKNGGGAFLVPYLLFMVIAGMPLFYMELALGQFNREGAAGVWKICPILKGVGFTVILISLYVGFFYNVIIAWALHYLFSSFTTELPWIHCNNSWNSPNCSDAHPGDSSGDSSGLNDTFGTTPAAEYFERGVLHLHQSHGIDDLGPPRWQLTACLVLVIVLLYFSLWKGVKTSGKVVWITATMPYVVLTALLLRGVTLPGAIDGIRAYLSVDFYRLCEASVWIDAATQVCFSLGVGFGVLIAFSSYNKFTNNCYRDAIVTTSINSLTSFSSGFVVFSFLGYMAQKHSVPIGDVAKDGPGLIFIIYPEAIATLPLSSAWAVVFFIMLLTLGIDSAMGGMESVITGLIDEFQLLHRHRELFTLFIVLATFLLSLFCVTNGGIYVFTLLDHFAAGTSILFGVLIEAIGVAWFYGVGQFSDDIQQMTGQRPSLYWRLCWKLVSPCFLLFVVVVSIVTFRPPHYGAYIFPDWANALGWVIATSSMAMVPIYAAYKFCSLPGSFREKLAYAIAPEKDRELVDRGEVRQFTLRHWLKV

With `Cl.Clc1ccc([C@@]23CCC[C@@H]2CNC3)cc1Cl`, the Activity in series [1] is 29%; in series [3], 42%; in series [5] it was 25%; in series [11], “Non-toxic”. Moreover, the values for the Cp in series [2], in series [4] and in [12] were 0.069 µg/mL, 0.214 µg/mL and 0.569 µg/mL, respectively. Also, the Drug uptake in series [6] was 14050 ng/g; in series [9] it was 1747 ng/g; in series [10], 5950 ng/g. Besides, in series [7], the fraction unbound was 0.04. In addition, the Kp in series [8] came to 30.

As to `CN1C[C@H]2CCC[C@@]2(c2ccc(Cl)c(Cl)c2)C1`, the IC50 is 7.22 µM in [13]; 0.00363 µM in series [15]; 0.148 µM in [17]; greater than 25 µM in [19]; 0.0224 µM in [20]; greater than 25 µM in [25]. The half-maximal inhibitory concentration (IC50) in series [28] was greater than 25 µM; in series [30], 5.21 µM. Also, the Activity in [1] was 25%; in series [3], 31%; in [5], 26%; in series [24], “Dose-dependent effect”. For the same compound, the Cp amounted to 0.537 µg/mL in [14]; 0.002 µg/mL in series [2]; 0.007 µg/mL in [4]; 0.211 µg/mL in [22]; 0.069 µg/mL in [27]; 0.03 µg/mL in series [12]. The Kp in series [16] is 2. Moreover, the Drug uptake stood at 11433 ng/g in series [18]; 1531 ng/g in [21]; 507 ng/g in [6]; 4762 ng/g in [23]; 34 ng/g in series [9]; 113 ng/g in series [10]. The values for the half-life at 3 µM in series [26] and in series [29] were 27 min and 37 min, respectively.
